The target in experiment [1] is T1, Neutrophil elastase (Homo sapiens) (UniProt P08246).
T1 sequence (whole entry): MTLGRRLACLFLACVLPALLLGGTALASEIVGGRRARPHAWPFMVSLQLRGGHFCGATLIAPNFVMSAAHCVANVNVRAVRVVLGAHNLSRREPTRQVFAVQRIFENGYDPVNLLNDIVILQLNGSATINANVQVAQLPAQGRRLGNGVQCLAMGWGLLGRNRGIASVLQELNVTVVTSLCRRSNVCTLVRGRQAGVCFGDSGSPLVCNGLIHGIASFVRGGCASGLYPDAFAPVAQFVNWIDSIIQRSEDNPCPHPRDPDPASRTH
The experiment is described as follows: In vitro inhibition of human leukocyte elastase (HLE), and the Kobs[I] is the second-order rate constant for the time dependent inactivation of HLE by the compound.

For experiment [2], the system named is Cricetinae gen. sp. The experiment is described as follows: Oral effective dose required to inhibit HLE-induced lung hemorrhage in hamster. In kind it is functional, Cricetulus griseus. The procedure, abridged: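 Oral doses of 30, 10, 3, 1 (and 0.3) mg/kg as Methocel suspension given 30 min before intratracheal instillation of 50 units HLE/animal in hamsters; lungs lavaged 3 h later, hemoglobin read at 414 nm; % inhibition versus vehicle used to fit a dose-response curve for ED50.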

Experiment [3] deals with T1, Neutrophil elastase (Homo sapiens). As to the kind of experiment: Compound at an peroral dose of 30 mpk was tested for the inhibition of HLE-induced lung hemorrhage in hamsters. Format: functional. The procedure, abridged:
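Hamster lung hemorrhage screen: 30 mg/kg given orally as Methocel suspension 30 min before intratracheal instillation of 50 units HLE/animal; sacrifice at 3 h, saline lung lavage, hemoglobin measured at 414 nm; % inhibition versus vehicle-treated animals, averaged over three animals per dose and time.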

Another experiment concerns the target T2, Neutrophil elastase (Homo sapiens, UniProt P08246).
T2 sequence (P08246 whole entry): T1 sequence (whole entry)
As to the kind of experiment: In vitro human leukocyte elastase (HLE) inhibition, and the Kobs[I] is the second-order rate constant for the time dependent inactivation of HLE by the compound.

The test system of experiment [4] is Cricetinae gen. sp. The experiment is described as follows: Compound at an peroral dose of 100 mpk was tested for the inhibition of HLE-induced lung hemorrhage in hamsters. Format: functional, Cricetulus griseus. To be noted: po.

Data on 30 compounds can be found in ChEMBL document CHEMBL1128419, “Orally active beta-lactam inhibitors of human leukocyte elastase. 3. Stereospecific synthesis and structure-activity relationships for 3,3-dialkylazetidin-2-ones” (J Med Chem, 1995).

Regarding `CC[C@@H](NC(=O)N1C(=O)[C@](C)(CC)[C@@H]1Oc1ccc(C(=O)O)cc1)c1ccccc1`, the K obs / 1 in experiment [1] amounted to 91000 M⁻¹ s⁻¹. This compound also yielded an ED50 in the experiment with Cricetinae gen. sp. [2] of 3.7 mg/kg. Besides, the inhibition in experiment [3] came out at 98%.

In the case of `C[C@]1(Oc2ccc(C(=O)O)cc2)N(C(=O)NCc2ccccc2)C(=O)C12CCCC2`, in experiment [1], the K obs / 1 was 1900 M⁻¹ s⁻¹. In addition, the inhibition in experiment [3] was found to be 8%. In turn, `CCC[C@]1(CC)C(=O)N(C(=O)N[C@H](C)c2ccccc2)[C@H]1Oc1ccc(C(=O)O)cc1` displayed a K obs / 1 in experiment [1] of 4500 M⁻¹ s⁻¹. Besides, the inhibition in experiment [3] was found to be 61%. The like results for `CCCC[C@]1(CC)C(=O)N(C(=O)NCc2ccccc2)[C@H]1Oc1ccc(C(=O)O)cc1` were, in that order, 4400 M⁻¹ s⁻¹ and 36%. The compound `CCC[C@@]1(C)C(=O)N(C(=O)NCc2ccccc2)[C@@H]1Oc1ccc(C(=O)O)cc1` showed a Ki on Neutrophil elastase of 51 µM. In turn, `CC1(C)C(=O)N(C(=O)NCc2ccccc2)C1Oc1ccc(C(=O)O)cc1` (stereo not drawn) gave a K obs / 1 in experiment [1] of 280 M⁻¹ s⁻¹.

Compound `CC[C@@]1(COC)C(=O)N(C(=O)NCc2ccccc2)[C@H]1Oc1ccc(C(=O)O)cc1` showed a K obs / 1 in experiment [1] of 1900 M⁻¹ s⁻¹. Besides, in experiment [3], the inhibition turned out to be 46%. For `CC[C@]1(C)C(=O)N(C(=O)NCc2ccccc2)[C@@H]1Oc1ccc(C(=O)O)cc1`, the K obs / 1 in experiment [1] was found to be 200 M⁻¹ s⁻¹.

`C=CC[C@@]1(CC)C(=O)N(C(=O)NCc2ccccc2)[C@H]1Oc1ccc(C(=O)O)cc1`: the K obs / 1 in experiment [1] was determined as 2000 M⁻¹ s⁻¹. Moreover, the inhibition in experiment [3] worked out at 51%.

Compound `CC[C@@]1(C)C(=O)N(C(=O)N[C@H](C)c2ccccc2)[C@H]1Oc1ccc(C(=O)O)cc1` showed a K obs / 1 in experiment [1] of 15200 M⁻¹ s⁻¹. In experiment [3], this compound displayed an inhibition of 82%. On to `CC(C)[C@@]1(C)C(=O)N(C(=O)NCc2ccccc2)[C@H]1Oc1ccc(C(=O)O)cc1`, for which the K obs / 1 in experiment [1] was 21 M⁻¹ s⁻¹.

The compound `CC[C@H](NC(=O)N1C(=O)[C@](C)(CC)[C@@H]1Oc1ccc(C(=O)O)cc1)c1ccccc1` came in with a K obs / 1 in experiment [1] of 4700 M⁻¹ s⁻¹. In addition, the inhibition in experiment [3] was determined as 22%. In experiment [1], `CC[C@@]1(C)C(=O)N(C(=O)NCc2ccccc2)[C@@H]1Oc1ccc(C(=O)O)cc1` gave a K obs / 1 of 220 M⁻¹ s⁻¹. Still for that read-out and setting: next, `CC[C@]1(C)C(=O)N(C(=O)NCc2ccccc2)[C@H]1Oc1ccc(C(=O)O)cc1`: 160 M⁻¹ s⁻¹. Consider `CCC[C@@]1(C)C(=O)N(C(=O)NCc2ccccc2)[C@H]1Oc1ccc(C(=O)O)cc1`, for which, in experiment [1], the K obs / 1 amounted to 1900 M⁻¹ s⁻¹. Besides, in the experiment with Cricetinae gen. sp. [4], the inhibition in vivo at 100 mg/kg was 49%. Take `CC[C@@]1(C)C(=O)N(C(=O)N[C@H](C)c2ccccc2)[C@@H]1Oc1ccc(C(=O)O)cc1`: the K obs / 1 in experiment [1] turned out to be 400 M⁻¹ s⁻¹.

With `CCCC1(CCC)C(=O)N(C(=O)NCc2ccccc2)C1Oc1ccc(C(=O)O)cc1` (stereo not drawn), the K obs / 1 in experiment [1] worked out at 2500 M⁻¹ s⁻¹. In addition, the inhibition in experiment [3] was found to be 56%. For `CCC1(CC)C(=O)N(C(=O)NCc2ccccc2)[C@]1(C)Oc1ccc(C(=O)O)cc1`, the K obs / 1 in experiment [1] is 1500 M⁻¹ s⁻¹. This compound also came in with an inhibition in experiment [3] of 59%. `C=CC[C@]1(CC)C(=O)N(C(=O)NCc2ccccc2)[C@H]1Oc1ccc(C(=O)O)cc1` returned a K obs / 1 in experiment [1] of 2800 M⁻¹ s⁻¹. For the same compound, the inhibition in experiment [3] was determined as 56%. The corresponding values for `CC[C@@]1(C)C(=O)N(C(=O)NCc2ccccc2)[C@H]1Oc1ccc(C(=O)O)cc1` are 2000 M⁻¹ s⁻¹ and 70%. As to `CC[C@@]1(C)C(=O)N(C(=O)N[C@@H](C)c2ccccc2)[C@H]1Oc1ccc(C(=O)O)cc1`, the K obs / 1 in experiment [1] is 4800 M⁻¹ s⁻¹. In addition, the inhibition in experiment [3] came to 13%. The like results for `CCC[C@@]1(CC)C(=O)N(C(=O)NCc2ccccc2)[C@H]1Oc1ccc(C(=O)O)cc1` were, in that order, 3300 M⁻¹ s⁻¹ and 52%. The corresponding values for `CCC[C@]1(CC)C(=O)N(C(=O)N[C@H](CC)c2ccccc2)[C@H]1Oc1ccc(C(=O)O)cc1` are 35500 M⁻¹ s⁻¹ and 52%. `CCC[C@@H](NC(=O)N1C(=O)[C@](C)(CC)[C@@H]1Oc1ccc(C(=O)O)cc1)c1ccccc1`: in experiment [1], the K obs / 1 came to 152000 M⁻¹ s⁻¹. It took a dose of 1.5 mg/kg to reach the 50% effect level in the experiment with Cricetinae gen. sp. [2] (ED50). The inhibition in experiment [3] turned out to be 94%. Turning to `CC[C@@]1(Cc2ccccc2)C(=O)N(C(=O)NCc2ccccc2)[C@H]1Oc1ccc(C(=O)O)cc1`, in experiment [1], the K obs / 1 was 84 M⁻¹ s⁻¹.

In experiment [1], `CCC[C@@H](NC(=O)N1C(=O)[C@@](CC)(CCC)[C@@H]1Oc1ccc(C(=O)O)cc1)c1ccccc1` displayed a K obs / 1 of 60000 M⁻¹ s⁻¹. In addition, the inhibition in experiment [3] stood at 53%. In experiment [1], `CC[C@]1(Cc2ccccc2)C(=O)N(C(=O)NCc2ccccc2)[C@H]1Oc1ccc(C(=O)O)cc1` displayed a K obs / 1 of 90 M⁻¹ s⁻¹. Compound `CC[C@@]1(C(C)C)C(=O)N(C(=O)NCc2ccccc2)[C@H]1Oc1ccc(C(=O)O)cc1` gave a K obs / 1 in experiment [1] of 10 M⁻¹ s⁻¹. Further, the inhibition in experiment [3] was 13%. In turn, `CCC(C)[C@]1(CC)C(=O)N(C(=O)NCc2ccccc2)[C@H]1Oc1ccc(C(=O)O)cc1` (stereo partly drawn) had a K obs / 1 in experiment [1] of 1200 M⁻¹ s⁻¹. In experiment [3], this compound had an inhibition of 23%.

`CCCC1(CC)C(=O)N(C(=O)NCc2ccccc2)C1Oc1ccc(C(=O)O)cc1` (stereo not drawn) yielded a K obs / 1 in experiment [1] of 5200 M⁻¹ s⁻¹. The same compound gave an inhibition in experiment [3] of 78%.

Broadly, the ED50 is the midpoint of the dose-response relation. By inhibition is commonly meant the relative decrease from the control value, in per cent. High values mean strong suppression, low ones little suppression. What is called inhibition in vivo is the share of the control response that was lost under treatment.
